# Assay outcomes: PubChem BioAssay, several laboratories
# Hits are enriched below; roughly 2.7% of the tested compounds scored in any of these assays.
# Wee1 degr inh: inhibitors of human Wee1 degradation; HeLa Luc-Wee1K328M stability, luciferase luminescence; 100% = proteasome inhibitor MG132 effect; reporter increase, % at 5 µM; AID 1321; 220,000 compounds, 1.2% hits; P30291;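 active = activation above the mean of all tested compounds plus 3 SD, set per screening run, cut at about 8.8% in these data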;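 also: cells exposed to compound for 20 h before luminescence read; 0% = DMSO alone and 100% = MG132 at 30 µM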
# RBBP9 inh: blocks human serine hydrolase RBBP9 | inhibition, % at 7.94 µM | AID 1515 | recombinant RBBP9, FP-Rh probe fluorescence polarization | O75884 | 220,000 compounds, 0.2% hits;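 active = inhibition above the campaign mean of all tested compounds plus 3 SD, cut at about 14% in these data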;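 also: plate controls were DMSO wells with RBBP9 for no effect and wells lacking RBBP9 protein for full effect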
#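 Controls: DMSO-treated enzyme wells and wells lacking RBBP9 | Material: RBBP9 protein | Technique: Fluorescence polarization | Replication: Single well per compound, no replicates | Buffer or medium: Tris-NaCl-Pluronic buffer, pH 8.0 | Timing: 30 min compound preincubation, 45 min probe labeling, 25 °C | Read-out basis: Percent inhibition from mP, scaled between DMSO and no-protein wells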
# M18AAP inhibitor: blocks P. falciparum M18 aspartyl aminopeptidase. recombinant PfM18AAP, H-Glu-NHMec fluorogenic cleavage. inhibition, % at 7.35 µM. 290,000 compounds, 1.2% hits;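 active = inhibition above the campaign mean inhibition over all tested compounds plus 3 SD, cut at about 28% in these data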;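 also: 0% = plate median of test compound wells and 100% = 2 mM ZnCl2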
# p97 inhibitor: blocks human p97 ATPase activity. P55072. recombinant p97 ATPase, Kinase-Glo ATP luminescence, 3 h. inhibition, % at 8 µM. 220,000 compounds, 0.42% hits. AID 1481; in the data active = inhibition above about 15%;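 also: 0% = DMSO vehicle and 100% = wells lacking enzyme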
# Target sequence (P55072 whole entry, looked up): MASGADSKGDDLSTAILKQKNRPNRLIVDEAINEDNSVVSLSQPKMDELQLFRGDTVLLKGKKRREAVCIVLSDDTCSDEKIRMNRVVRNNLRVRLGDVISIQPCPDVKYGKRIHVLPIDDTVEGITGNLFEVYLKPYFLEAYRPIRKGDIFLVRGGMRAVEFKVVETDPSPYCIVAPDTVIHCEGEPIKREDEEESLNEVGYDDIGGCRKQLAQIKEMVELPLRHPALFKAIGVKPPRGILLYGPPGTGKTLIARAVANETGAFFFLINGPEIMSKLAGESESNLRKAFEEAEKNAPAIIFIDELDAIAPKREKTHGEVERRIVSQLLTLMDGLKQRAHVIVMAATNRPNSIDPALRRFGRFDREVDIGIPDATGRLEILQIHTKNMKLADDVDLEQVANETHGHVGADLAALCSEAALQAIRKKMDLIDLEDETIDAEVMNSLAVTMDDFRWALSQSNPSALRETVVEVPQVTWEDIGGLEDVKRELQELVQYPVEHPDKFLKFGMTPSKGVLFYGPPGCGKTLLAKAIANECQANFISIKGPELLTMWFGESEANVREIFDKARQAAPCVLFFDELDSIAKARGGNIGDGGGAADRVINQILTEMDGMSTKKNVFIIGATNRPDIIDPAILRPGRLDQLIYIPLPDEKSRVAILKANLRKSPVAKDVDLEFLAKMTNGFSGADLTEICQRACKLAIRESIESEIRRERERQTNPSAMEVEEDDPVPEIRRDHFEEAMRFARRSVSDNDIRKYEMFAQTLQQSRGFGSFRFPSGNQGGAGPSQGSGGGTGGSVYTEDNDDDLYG
# zVAD death inh: blocks zVAD induced death of L929 cells; L929 zVAD necroptosis rescue, ATP luminescence, 24 h; with zVAD 60 µM; viability rescue, % at 10 µM; 220,000 compounds, 0.38% hits; AID 1377;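 active = activation, scaled between plate controls, above about 75%, limit read from the data; inactive = activation under that limit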;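 also: 0% = zVAD with DMSO and 100% = DMSO alone without zVAD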
# TNF death inh: TNF-alpha cell death inhibition in Jurkat FADD-/- cells | Jurkat FADD-/- TNF necroptosis rescue, ATP luminescence, 24 h; 0 = TNF only, 100 = no-TNF cells | activation (protection from cell death), % at 10 µM | 220,000 compounds, 0.068% hits | AID 463075;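 active = activation, meaning protection from cell death, of at least 50% relative to plate controls; inactive = activation below 50%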;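 also: necroptosis triggered by 40 ng/mL TNF-alpha added together with compound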
# p97 confirm: human p97 ATPase inhibition, confirmation; shares compounds with p97 inhibitor; recombinant p97 ATPase, Kinase-Glo ATP luminescence; inhibition, % at 8 µM; 760 compounds, 44% hits;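 active = percent inhibition of p97 ATPase above a set limit, the primary screen's mean plus 3 SD, cut at about 15% in these data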;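 also: 0% = DMSO wells and 100% = wells lacking p97 protein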
# The depositor's hits bear a star; / = no result given.
SMILES,Wee1 degr inh,RBBP9 inh,M18AAP inhibitor,p97 inhibitor,zVAD death inh,TNF death inh,p97 confirm
COc1ccc(Cl)cc1NC(=O)CC(C)=O,-2,-5,-4,17*,0,-2,9
O=C(CN(C(=O)Cn1nnc(-c2cccs2)n1)c1ccc2c(c1)OCCO2)NC1CCCCC1,0,1,-8,15*,1,-3,7
COc1ccc(OC)c(NC(=O)c2cccc(NC(=O)c3ccccc3C(=O)O)c2)c1,/,/,-2,/,/,/,/
Cc1cccc(Nc2cc(C)c3c(O)cccc3n2)c1C,-1,3,5,23*,/,3,16*
CC(=O)Nc1cc(OC(C)=O)c2nonc2c1OC(C)=O,-5,2,17,30*,-1,-17,32*
O=C(O)CSc1c(-c2ccccc2)[nH]c2ccccc12,-2,-1,1,16*,0,0,17*
CCC(Cc1ccccc1)NC(=O)CCn1cccc1 (centres undefined),0,-3,-7,16*,0,0,5
COC(=O)c1ccccc1-c1ccc(C(c2c(C)[nH][nH]c2=O)c2c(C)[nH][nH]c2=O)o1,1,6,23,20*,-2,-4,6
COc1cc(/C=N/Nc2ncc(C(F)(F)F)cc2Cl)cc(OC)c1OC,-2,-4,1,-3,5,3,/
COc1cc2[nH]c(Cl)c([N+](=O)[O-])c2cc1OC,-2,-2,11,17*,0,-1,6
Cc1[nH]c2ccccc2c1/C=N/NC(=S)NC(C)C,-2,-4,24,-1,4,-1,/
CC1=NN(c2ccc(C)cc2C)C(=O)C1C(c1cccc(O)c1)C1C(=O)N(c2ccc(C)cc2C)N=C1C (centres undefined),-2,-2,8,23*,1,2,6
Cc1cc(Nc2ccccc2)nc(-c2ccccc2O)n1,-2,-4,4,25*,-1,1,40*
CCn1c(-c2ccccc2)c(C(=O)CCl)c2ccccc21,0,-5,6,32*,49,-11,36*
O=C1C=C(NCc2ccccc2)c2ccccc2C1=O,0,0,7,48*,24,-10,33*
CC(C(=O)NCCCc1ccccc1)c1ccc([N+](=O)[O-])cc1 (centres undefined),4,-11,2,-2,1,0,/
CC1(C)CC(=O)C=C(NCc2ccco2)C1,0,-14,0,0,1,2,/
CCCCC(=O)Nc1ccc(N2CCN(C(=O)c3ccco3)CC2)cc1,/,/,4,/,/,/,/
COc1cc(/C=C2\N=C3CCCCCN3C2=O)ccc1O,-3,6,15,-2,0,0,/
COc1ccccc1N/N=C/c1c(CO)cnc(C)c1O,2,-9,7,4,1,0,/
O=C(Nc1cccc(F)c1)c1c(O)c2cccc3c2n(c1=O)CCC3,2,-8,3,18*,0,-1,8
Cc1ccc(C(=O)NC(=C(Cl)Cl)S(=O)(=O)c2ccc(Cl)cc2)cc1,0,-9,11,17*,-2,-10,23*
CCOC(=O)/C(=C/Nc1ccc(F)c(F)c1)[N+](=O)[O-],0,-8,-7,4,0,0,/
CCN1C(=O)[C@H]2[C@@H](c3ccc(Cl)cc3)N3C(=O)CN(CC4CC4)C(=O)[C@@]3(Cc3ccccc3)[C@H]2C1=O,/,/,1,/,/,/,/
CC(C)N(Cc1ccccc1)C(=O)CN1C(=O)NC(Cc2ccccc2)(c2ccccc2)C1=O (centres undefined),/,/,4,/,/,/,/
COc1cccc(/C=N/n2nnnc2N)c1O,-3,-6,16,-5,0,-1,/
Cc1c(NS(=O)(=O)c2ccc(S(=O)(=O)c3ccccc3)s2)c(=O)n(-c2ccccc2)n1C,-1,-2,-1,16*,1,3,17*
